Experiments:
[1] = target: T1, Prostaglandin E synthase (Homo sapiens) (UniProt O14684); experiment: Inhibition of mPGES-1 derived from IL1beta and TNFalpha stimulated human HeLa cells microsomal fraction using PGH2 as substrate at 1 uM preincubated for 30 mins prior to substrate addition measured after 1 min by LC-MS/MS analysis relative to control
T1 sequence (whole entry): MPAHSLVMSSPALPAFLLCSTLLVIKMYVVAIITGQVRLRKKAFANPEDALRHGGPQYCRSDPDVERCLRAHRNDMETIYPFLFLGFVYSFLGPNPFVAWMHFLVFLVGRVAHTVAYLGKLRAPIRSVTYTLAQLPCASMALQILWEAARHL
Summary of the method: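 Microsomes were pelleted by ultracentrifugation and resuspended in buffer with 2.5 mM GSH; protein was measured by Bradford. PGE₂ was read by LC-MS/MS after solid-phase extraction with deuterated standards; n ≥ 3.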

[2] = target: T2, Prostaglandin E synthase (Mus musculus) (UniProt Q9JM51); experiment: Inhibition of mPGES-1 derived from LPS stimulated mouse RAW264.7 cells microsomal fraction using PGH2 as substrate at 1 uM preincubated for 30 mins prior to substrate addition measured after 1 min by LC-MS/MS analysis relative to control
T2 sequence (whole entry): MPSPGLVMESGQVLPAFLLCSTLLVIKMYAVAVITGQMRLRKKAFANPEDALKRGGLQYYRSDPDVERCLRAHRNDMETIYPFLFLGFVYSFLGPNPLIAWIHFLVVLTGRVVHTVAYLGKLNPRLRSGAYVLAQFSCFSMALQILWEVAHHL
Summary of the method: (§1)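 Microsomes came from RAW 264.7 cells stimulated with LPS for 16 h. They were prepared by sonication and ultracentrifugation in 0.1 M potassium phosphate, pH 7.4, with GSH and protease inhibitors, and resuspended with 2.5 mM GSH; protein was measured by Bradford. Compound was tested at the stated final concentration. PGE₂ was quantified by LC-MS/MS after solid-phase extraction with PGE₂-d₄/PGD₂-d₄ standards; SEM, n ≥ 3.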

[3] = target: T2, Prostaglandin E synthase (Mus musculus); experiment: Inhibition of mPGES-1 derived from LPS stimulated mouse NIH3T3 cells microsomal fraction using PGH2 as substrate at 1 uM preincubated for 30 mins prior to substrate addition measured after 1 min by LC-MS/MS analysis relative to control
[4] = target: T3, Prostaglandin G/H synthase 1 (Ovis aries) (UniProt P05979); experiment: Inhibition of ovine COX1-mediated PGE2 synthesis using PGH2 as substrate at 1 uM by LC-MS/MS analysis relative to control
T3 sequence (whole entry): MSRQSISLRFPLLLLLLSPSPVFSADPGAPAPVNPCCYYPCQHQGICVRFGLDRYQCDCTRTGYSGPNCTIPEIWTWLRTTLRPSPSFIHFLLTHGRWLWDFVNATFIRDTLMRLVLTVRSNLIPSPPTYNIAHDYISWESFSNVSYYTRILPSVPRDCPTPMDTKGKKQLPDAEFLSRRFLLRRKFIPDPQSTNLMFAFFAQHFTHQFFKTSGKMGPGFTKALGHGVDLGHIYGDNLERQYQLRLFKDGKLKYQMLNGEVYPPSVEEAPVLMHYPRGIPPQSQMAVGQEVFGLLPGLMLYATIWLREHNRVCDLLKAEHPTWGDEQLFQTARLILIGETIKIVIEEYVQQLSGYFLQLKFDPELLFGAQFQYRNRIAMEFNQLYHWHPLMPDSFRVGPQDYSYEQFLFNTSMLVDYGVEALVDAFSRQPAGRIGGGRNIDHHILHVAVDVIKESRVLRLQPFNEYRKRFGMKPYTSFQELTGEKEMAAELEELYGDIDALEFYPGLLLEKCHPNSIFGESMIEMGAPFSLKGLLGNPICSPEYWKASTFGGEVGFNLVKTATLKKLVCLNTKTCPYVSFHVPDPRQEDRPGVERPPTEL
Summary of the method: (§2)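 Direct enzyme test with a COX inhibitor screening kit, run per the kit protocol: COX-1 was ovine, COX-2 human recombinant. […] Prostaglandins were quantified by LC-MS/MS after solid-phase extraction. Mean of n ≥ 3.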

[5] = target: T4, Prostaglandin G/H synthase 2 (Homo sapiens) (UniProt P35354); experiment: Inhibition of human recombinant COX2-mediated PGE2 synthesis using PGH2 as substrate at 1 uM by LC-MS/MS analysis relative to control; summary of the method: as §2
T4 sequence (whole entry): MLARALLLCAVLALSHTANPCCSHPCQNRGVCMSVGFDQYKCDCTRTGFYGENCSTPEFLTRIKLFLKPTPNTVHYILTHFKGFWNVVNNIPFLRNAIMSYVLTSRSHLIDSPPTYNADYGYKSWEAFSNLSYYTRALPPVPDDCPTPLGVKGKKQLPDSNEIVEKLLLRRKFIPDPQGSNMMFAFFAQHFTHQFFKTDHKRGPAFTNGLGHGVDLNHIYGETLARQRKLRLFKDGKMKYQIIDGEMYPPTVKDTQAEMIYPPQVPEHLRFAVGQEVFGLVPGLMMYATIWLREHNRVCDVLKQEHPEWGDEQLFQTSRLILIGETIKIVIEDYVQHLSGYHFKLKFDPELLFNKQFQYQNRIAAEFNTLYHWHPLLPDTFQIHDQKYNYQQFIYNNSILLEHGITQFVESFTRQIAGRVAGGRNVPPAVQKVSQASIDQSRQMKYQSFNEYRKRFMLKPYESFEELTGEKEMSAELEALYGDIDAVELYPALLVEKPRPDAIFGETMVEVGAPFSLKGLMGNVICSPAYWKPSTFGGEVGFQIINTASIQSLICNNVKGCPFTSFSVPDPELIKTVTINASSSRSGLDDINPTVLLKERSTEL

[6] = tested on: HeLa; experiment: Cytotoxicity against IL1beta and TNFalpha-stimulated human HeLa cells at 1 to 10 uM after 24 hrs by WST1 assay; format: cell-based
Summary of the method: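 HeLa cells were seeded at 3 × 10³ per well and grown 24 h at 37 °C. They were then stimulated with IL-1β (1 ng/mL) + TNFα (5 ng/mL) while treated with compound at 1, 10 or 100 μM, or DMSO, for 24 h. WST-1 was added for 90–150 min and absorbance read at 450 nm against 620 nm. Viability is percent of DMSO control, SEM, n ≥ 3.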

[7] = target: Prostaglandin G/H synthase 1 (Homo sapiens) (UniProt P23219); experiment: Inhibition of COX1 in human whole blood assessed as residual TXB2 level at 10 uM after 1 hr by LC-MS/MS analysis relative to control
Summary of the method: (§3)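 Human venous blood was drawn without additives, and compound was added. Samples clotted at 37 °C for 1 h; negative controls were chilled on ice at once. After 5 min on ice, plasma was separated at 4 °C. It was mixed with H₃PO₄, EDTA, BHT and deuterated internal standards, then put through solid-phase extraction. TXB₂ and PGD₂ were measured by LC-MS/MS, relative to vehicle-treated blood.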

[8] = target: Prostaglandin G/H synthase 1 (Homo sapiens) (UniProt P23219); experiment: Inhibition of COX1 in human whole blood assessed as residual PGD2 level at 10 uM after 1 hr by LC-MS/MS analysis relative to control; summary of the method: as §3
[9] = target: T4, Prostaglandin G/H synthase 2 (Homo sapiens); experiment: Inhibition of COX2 in LPS-stimulated human whole blood assessed as residual PGE2 level at 100 uM preincubated for 15 mins prior to LPS-stimulation measured after 24 hrs by LC-MS/MS analysis relative to control
Summary of the method: (§4)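 Human whole blood received compound in DMSO plus acetylsalicylic acid (10 μg/mL) to block COX-1, 15 min at 37 °C. LPS (10 μg/mL final) in autologous plasma was added to induce COX-2/mPGES-1, and blood was incubated 24 h at 37 °C. Samples were chilled on ice 5 min, and plasma prostaglandins were extracted by solid-phase extraction and quantified by LC-MS/MS. Values are relative to vehicle.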

[10] = target: T5, 5-lipoxygenase/FLAP (Homo sapiens) (UniProt P09917+P20292); experiment: Inhibition of 5-lipoxygenase/FLAP in calcium ionophore-stimulated human whole blood assessed as residual LTB4 level at 10 uM preincubated for 15 mins prior to calcium ionophore-stimulation measured after 15 mins by LC-MS/MS analysis; format: protein-complex assay
Summary of the method: (§5)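 Heparinized human whole blood (500 μL) was preincubated with compound for 15 min at 37 °C. It was then stimulated with 20 μM calcium ionophore A23187 in autologous plasma for 15 min at 37 °C and chilled on ice for 5 min. Plasma was collected by centrifugation at 4 °C. Eicosanoids were recovered by liquid–liquid extraction with deuterated internal standards and quantified by LC-MS/MS (MRM). Levels are relative to vehicle-treated blood.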

[11] = target: T4, Prostaglandin G/H synthase 2 (Homo sapiens); experiment: Inhibition of COX2 in LPS-stimulated human whole blood assessed as residual PGF2alpha level at 100 uM preincubated for 15 mins prior to LPS-stimulation measured after 24 hrs by LC-MS/MS analysis relative to control; summary of the method: as §4
[12] = target: T5, 5-lipoxygenase/FLAP (Homo sapiens); experiment: Inhibition of 5-lipoxygenase/FLAP in calcium ionophore-stimulated human whole blood assessed as residual 12(s)HETE level at 10 uM preincubated for 15 mins prior to calcium ionophore-stimulation measured after 15 mins by LC-MS/MS analysis; format: protein-complex assay; summary of the method: as §5
[13] = target: T5, 5-lipoxygenase/FLAP (Homo sapiens); experiment: Inhibition of 5-lipoxygenase/FLAP in calcium ionophore-stimulated human whole blood assessed as 5(s)HETE level at 10 uM preincubated for 15 mins prior to calcium ionophore-stimulation measured after 15 mins by LC-MS/MS analysis; format: protein-complex assay; design: scale not given: the % may be the effect or the level left; summary of the method: as §5
[14] = target: T5, 5-lipoxygenase/FLAP (Homo sapiens); experiment: Inhibition of 5-lipoxygenase/FLAP in calcium ionophore-stimulated human whole blood assessed as residual 15(s)HETE level at 10 uM preincubated for 15 mins prior to calcium ionophore-stimulation measured after 15 mins by LC-MS/MS analysis; format: protein-complex assay; summary of the method: as §5
[15] = target: T5, 5-lipoxygenase/FLAP (Homo sapiens); experiment: Inhibition of 5-lipoxygenase/FLAP in calcium ionophore-stimulated human whole blood assessed as residual (+/-)11HETE level at 10 uM preincubated for 15 mins prior to calcium ionophore-stimulation measured after 15 mins by LC-MS/MS analysis; format: protein-complex assay; summary of the method: as §5
[16] = target: T1, Prostaglandin E synthase (Homo sapiens); experiment: Inhibition of mPGES-1 in IL1beta and TNFalpha-stimulated human HeLa cells assessed as PGE2 level after 24 hrs by LC-MS/MS analysis; format: cell-based
Summary of the method: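 HeLa cells (2 × 10⁴) were grown 24 h at 37 °C. The medium was then replaced with IL-1β (1 ng/mL) + TNFα (5 ng/mL), or PBS for unstimulated controls, together with compound at 1, 10 or 100 μM, or DMSO, for 24 h at 37 °C. Supernatant PGE₂ was quantified by LC-MS/MS after solid-phase extraction with deuterated standards. Inhibition is percent of DMSO control corrected for unstimulated background, SEM, n ≥ 3.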

[17] = target: T2, Prostaglandin E synthase (Mus musculus); experiment: Inhibition of mPGES-1 derived from LPS stimulated mouse RAW264.7 cells microsomal fraction using PGH2 as substrate at 5 uM preincubated for 30 mins prior to substrate addition measured after 1 min by LC-MS/MS analysis relative to control; summary of the method: as §1
[18] = target: T2, Prostaglandin E synthase (Mus musculus); experiment: Inhibition of mPGES-1 derived from LPS stimulated mouse NIH3T3 cells microsomal fraction using PGH2 as substrate at 5 uM preincubated for 30 mins prior to substrate addition measured after 1 min by LC-MS/MS analysis relative to control

Chain of Prostaglandin G/H synthase 1 (Homo sapiens) (P23219 whole entry): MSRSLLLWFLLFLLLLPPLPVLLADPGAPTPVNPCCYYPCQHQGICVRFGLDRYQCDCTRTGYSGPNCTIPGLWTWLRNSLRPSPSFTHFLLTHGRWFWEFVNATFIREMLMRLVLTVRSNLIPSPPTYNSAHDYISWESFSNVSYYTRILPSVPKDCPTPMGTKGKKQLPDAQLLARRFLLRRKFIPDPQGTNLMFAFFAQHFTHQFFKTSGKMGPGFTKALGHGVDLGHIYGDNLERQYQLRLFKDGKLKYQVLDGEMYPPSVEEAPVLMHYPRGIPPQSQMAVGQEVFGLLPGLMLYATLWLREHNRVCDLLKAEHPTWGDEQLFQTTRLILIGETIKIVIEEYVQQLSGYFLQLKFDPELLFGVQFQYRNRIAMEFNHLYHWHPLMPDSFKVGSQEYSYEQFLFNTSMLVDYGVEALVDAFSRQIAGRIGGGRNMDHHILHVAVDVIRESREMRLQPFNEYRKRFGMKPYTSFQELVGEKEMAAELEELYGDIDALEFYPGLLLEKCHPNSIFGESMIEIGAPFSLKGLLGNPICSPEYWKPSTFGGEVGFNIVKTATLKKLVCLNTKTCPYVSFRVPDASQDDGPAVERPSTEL

SMILES: CCCc1nc2ccc(NC(=O)Nc3ccccc3Cl)cc2c(=O)n1Cc1ccccc1Cl
- inhibition [1]: 14.1%

SMILES: CCCc1nc2ccc(NC(=O)CCc3ccccc3)cc2c(=O)n1Cc1ccc(-c2cccc(Cl)c2)cc1
- inhibition [1]: 32.7%

SMILES: CCCc1nc2ccc(NC(=O)c3ccccc3Cl)cc2c(=O)n1Cc1ccccc1Cl
- inhibition [2]: 15.2%
- inhibition [3]: 6.6%
- inhibition [4]: 16.1%
- inhibition [5]: < 0%
- Activity [6]: Non-toxic
- Activity [7]: 86.1%
- Activity [8]: 89%
- Activity [9]: 34.2%
- Activity [10]: 91.3%
- Activity [11]: 73.4%
- Activity [12]: 82.7%
- Activity [13]: 88.1%
- Activity [14]: 78.3%
- Activity [15]: 75.4%

SMILES: CCCc1nc2ccc(NC(=O)c3ccccc3)cc2c(=O)n1Cc1ccc(-c2cccc(Cl)c2)cc1
- inhibition [1]: 15.3%

SMILES: CCCc1nc2ccc(NC(C)=O)cc2c(=O)n1Cc1ccc(-c2cccc(Cl)c2)cc1
- inhibition [1]: 14.8%

SMILES: O=C(Nc1ccc2nc(C3CC3)n(Cc3ccccc3)c(=O)c2c1)c1cccnc1
- inhibition [1]: < 0%

SMILES: CCCc1nc2ccc(NC(=O)c3ccccc3F)cc2c(=O)n1Cc1ccc(-c2cccc(Cl)c2)cc1
- inhibition [1]: 30%

SMILES: CCCc1nc2ccc(NC(=O)C(C)(C)C)cc2c(=O)n1Cc1ccc(-c2cccc(Cl)c2)cc1
- inhibition [1]: 18.8%

SMILES: CCCc1nc2ccc(NC(=O)c3ccccc3Cl)cc2c(=O)n1Cc1ccc(-c2ccccc2OC)cc1
- inhibition [1]: 61.3%

SMILES: O=C(Cn1cnc2ccccc2c1=O)Nc1ccccc1Cl
- inhibition [1]: < 0%

SMILES: Cc1ccc(-c2cc(C(F)(F)F)nn2-c2ccc(S(N)(=O)=O)cc2)cc1
- inhibition [16]: Dose-dependent effect

SMILES: CCCc1nc2ccc(NC(=O)C3CC3)cc2c(=O)n1Cc1ccc(-c2cccc(OC)c2)cc1
- inhibition [1]: 15.9%

SMILES: Cc1nc2ccc(NC(=O)c3ccccc3Cl)cc2c(=O)n1Cc1ccc(-c2cccc(Cl)c2)cc1
- inhibition [1]: 41.9%

SMILES: CCCc1nc2ccc(NC(=O)c3cccs3)cc2c(=O)n1Cc1ccc(-c2cccc(Cl)c2)cc1
- inhibition [1]: 15.6%

SMILES: O=C(Nc1ccc2nc(Cc3ccccc3)n(Cc3cccc(Cl)c3)c(=O)c2c1)c1ccccc1Cl
- inhibition [1]: 67.2%
- inhibition [2]: 3.8%
- inhibition [3]: 17.8%
- inhibition [4]: < 0%
- inhibition [5]: < 0%
- Activity [6]: Non-toxic
- inhibition [16]: Dose-dependent effect

SMILES: CCCCCCC(Sc1nc(Cl)cc(Nc2cccc(C)c2C)n1)C(=O)O (stereo not given)
- inhibition [17]: 66.2%
- inhibition [18]: 62.9%

SMILES: CCCc1nc2ccc(NC(=O)c3c(Cl)cccc3Cl)cc2c(=O)n1Cc1cccc(Cl)c1
- inhibition [1]: 61.3%

SMILES: CCCc1nc2ccc(NC(=O)c3ccc(Cl)cc3)cc2c(=O)n1Cc1ccc(-c2cccc(Cl)c2)cc1
- inhibition [1]: 14.7%

SMILES: O=C1NC(c2ccccc2Cl)Oc2ccccc21 (stereo not given)
- inhibition [1]: < 0%

SMILES: Cc1ccccc1C(=O)Nc1cc2c(=O)n(Cc3ccccc3)c(C)nc2cc1N1CCCC1
- inhibition [1]: 37.1%

From ChEMBL document CHEMBL2046422, “Structure-activity relationship of nonacidic quinazolinone inhibitors of human microsomal prostaglandin synthase 1 (mPGES 1)” (J Med Chem, 2012)
